SENP6 block – SENP6 protease inhibitors, primary screen, biochemical, luminescence, uHTS. Recombinant SENP6 catalytic domain, aminoluciferin luminescence. inhibition, % at 10 µM. 1.8% of 330,000 active;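 active = inhibition above about 50% at the single tested dose, limit read from the data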;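 also: plate controls were DMSO wells with enzyme for no effect and DMSO wells lacking enzyme for full effect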
SENP7 block – SENP7 protease inhibitors, primary screen, biochemical, luminescence, uHTS; 1.5% of 330,000 active; inhibition, % at 5 µM; recombinant SENP7, Z-RLRGG-aminoluciferin luminescence, 40 min;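 active = inhibition above about 50% at the single test dose, limit read from the data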;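 also: plate controls were DMSO with enzyme for no effect and no enzyme buffer wells for full effect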
SENP1 inh – human SENP1 catalytic domain inhibitors, primary screen, biochemical, FRET, uHTS; Sentrin-specific protease 1 (Homo sapiens), Q9P0U3; recombinant SENP1 catalytic domain, CyPet-SUMO1-YPet FRET cleavage; inhibition, % at 10 µM; 0.21% of 360,000 active; AID 624204, 2012;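 active = inhibition at least 30% at 10 µM, raw YFP signal under a set limit, fluorescence ratio 0.5 to 1.5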;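 also: 0% = enzyme with DMSO and 100% = no enzyme wells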
Target sequence (Q9P0U3 419-644 limits assumed): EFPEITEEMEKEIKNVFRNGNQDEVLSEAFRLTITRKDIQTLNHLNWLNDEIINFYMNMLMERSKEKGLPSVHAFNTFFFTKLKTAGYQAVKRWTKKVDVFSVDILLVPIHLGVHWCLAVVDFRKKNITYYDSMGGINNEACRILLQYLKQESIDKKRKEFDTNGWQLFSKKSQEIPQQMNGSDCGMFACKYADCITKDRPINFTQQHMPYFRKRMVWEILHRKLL
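material = recombinant human SENP1 catalytic domain, His6-tagged | quantity = 20 pM enzyme | reagent = 25 nM SUMO1 FRET substrate | compound dosing = 10 µM single point, 0.5% DMSO | timing = 50 min enzyme reaction, room temperature, light-protected | detection = FRET, CFP and YFP emission | control set = no-enzyme low, enzyme-DMSO high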
SENP8 block-1 – human SENP8 protease inhibitors, primary screen, biochemical, fluorescence, Nedd8 protein substrate, uHTS | 0.64% of 360,000 active | AID 602440, 2012 | inhibition, % at 20 µM | recombinant SENP8; in the data active = inhibition mostly above about 40%, no sharp cut-off; inactive = mostly below about 27%
Target sequence (Q96LD8 whole entry, looked up): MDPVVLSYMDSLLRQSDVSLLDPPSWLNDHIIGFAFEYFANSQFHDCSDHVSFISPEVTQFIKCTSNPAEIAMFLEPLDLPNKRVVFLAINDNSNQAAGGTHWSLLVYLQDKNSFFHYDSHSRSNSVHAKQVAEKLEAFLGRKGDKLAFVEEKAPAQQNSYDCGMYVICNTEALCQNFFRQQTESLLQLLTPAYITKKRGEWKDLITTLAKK
HSP90 inh – HSP90 inhibitors, primary screen, cell lysate, luminescence | inhibition, % at 5.6 µM | Heat shock protein HSP 90 (rabbit reticulocyte lysate; luciferase refolding) | 0.91% of 290,000 active | Rabbit reticulocyte lysate, luciferase refolding luminescence, 3 h | AID 1789, 2009;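 active = inhibition above the screen-wide mean plus 3 SD, computed separately per campaign, cut at about 16% in these data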;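 also: 0% = DMSO wells and 100% = 60 µM geldanamycin wells; inhibitors lower the luminescence because luciferase stays unfolded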
SENP8 block-2 – SENP8 protease inhibitors, primary screen, biochemical, luminescence; Sentrin-specific protease 8 (Homo sapiens), Q96LD8; inhibition, % at 10 µM; purified SENP8, Z-RLRGG-aminoluciferin cleavage; 1.2% of 330,000 active; in the data active = inhibition above about 50%
SENP8 conf – SENP8 protease inhibitors, retest, confirmation, biochemical, luminescence, single concentration. shares compounds with SENP7 block. Recombinant SENP8, Z-RLRGG-aminoluciferin luminescence, 60 min. inhibition, % at 12.5 µM. 40% of 6,200 active. AID 488912, 2010;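 active = mean inhibition across replicates above about 50%, limit read from the data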
SENP6 conf – SENP6 protease inhibitors, confirmation, biochemical, luminescence, single concentration; shares compounds with SENP7 block; recombinant SENP6, Z-RLRGG-aminoluciferin luminescence; inhibition, % at 12.5 µM; 58% of 6,200 active; AID 488915, 2010
SENP7 confirm – SENP7 protease inhibitors, retest, confirmation, biochemical, luminescence, single concentration; shares compounds with SENP7 block; recombinant SENP7, Z-RLRGG-aminoluciferin luminescence, 40 min; inhibition, % at 12.5 µM; 69% of 6,200 active
Casp3 SENP sel – caspase-3 protease inhibitors, confirmation, selectivity assay for SENP inhibitor project, biochemical, single concentration. shares compounds with SENP7 block. purified caspase-3, Z-DEVD-aminoluciferin luminescence, 60 min. inhibition, % at 12.5 µM. 60% of 6,200 active;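 active = mean inhibition above about 50%, limit read from the data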;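 also: plate controls were enzyme with DMSO for no effect and wells without caspase-3 for full effect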
Luc interf – counter-screen for SENP inhibitors: luminescence interference; Pre-incubated SENP8/Z-RLRGG-aminoluciferin, luciferase luminescence interference; 39% of 6,200 active; inhibition, % at 12.5 µM; AID 488919; shares compounds with SENP7 block;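 active = mean inhibition above about 50% when retested at one dose, limit read from the data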;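 also: plate controls were DMSO wells with completed reaction for no effect and substrate without enzyme for full effect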
The depositor's hits bear a star; · = no result given. Sampled rows, rich in hits. Any-hit rate of the full collection: about 2.9%.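 The calls were made as follows, unless noted: active = mean inhibition above about 50% in the one-dose retest (limit read from the data); inactive = the rest.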

SMILES | SENP6 block | SENP7 block | SENP1 inh | SENP8 block-1 | HSP90 inh | SENP8 block-2 | SENP8 conf | SENP6 conf | SENP7 confirm | Casp3 SENP sel | Luc interf
Cc1cnc(C(=O)Nc2cccc3ncccc23)cn1 | -8.7 | 8.3 | -2.6 | 21.4 | 0.1 | -2.2 | · | · | · | · | ·
O=C(COC(=O)c1ccc([N+](=O)[O-])s1)Nc1ccc(F)cc1 | 65.6* | 39.7 | 1.8 | 34.2 | · | 68.8* | 68.1* | 88.2* | 47.9 | 12.9 | -5.1
N/C(=N\OC(=O)c1ccc(Br)cc1)c1ccncc1 | 58.5* | 62.1* | 4.2 | 14.4 | 2.6 | 25.9 | 34.9 | 40.1 | 70.9* | 67.9* | 49.0
Cc1ccc(-c2nnc3sc(-c4ccncc4)nn23)cc1 | -15.9 | 56.8* | 0.0 | 2.2 | -3.4 | -8.4 | 0.7 | 4.7 | 10.3 | 6.2 | 3.1
O=C1/C(=C/c2cccs2)COc2ccccc21 | 97.7* | 83.2* | -3.3 | 10.4 | -7.5 | 80.9* | 85.9* | 91.8* | 90.3* | 68.8* | 94.0*
COc1cc2c(C(=O)Nc3ccccc3F)cn(C)c(=O)c2cc1OC | 19.5 | 4.1 | 0.2 | 17.9 | 0.8 | 3.6 | · | · | · | · | ·
O=C(Nc1cccc(Br)c1)c1cccc(OC(=S)N2CCOCC2)c1 | 56.8* | 54.7* | -1.4 | 2.8 | 0.7 | 34.1 | 20.8 | 41.8 | 74.2* | 27.4 | 51.1*
CC(=O)Oc1ccc(Cn2c(C)c(C(=O)NCc3ccccc3C(F)(F)F)sc2=O)cc1 | · | · | -1.8 | 2.3 | · | · | · | · | · | · | ·
COc1ccc(C(=O)O/N=C(\C)c2ccccc2)cc1 | 95.5* | 100.5* | 0.8 | 14.9 | -0.4 | 97.2* | 99.7* | 100.6* | 103.3* | 99.1* | 98.4*
Cn1cc(-c2csc(C(O)c3ccc(F)c(F)c3)n2)cn1 (stereo not drawn) | · | · | 1.7 | 10.7 | · | · | · | · | · | · | ·
CC(Oc1ccc(Br)cc1)C(=O)Nc1ccc(N2CCOCC2)cc1N1CCOCC1 (stereo not drawn) | 4.6 | 7.3 | 2.4 | 12.4 | · | -2.6 | · | · | · | · | ·
CCCN(CCC)c1nc2ccccc2n2c(C)nnc12 | 17.5 | -2.9 | 2.4 | -61.3 | 5.3 | 9.3 | · | · | · | · | ·
O=C(Nc1ccccc1)C(=O)Nc1cccnc1 | 76.4* | 85.8* | 0.2 | 26.5 | 16.3* | 68.8* | 2.1 | 25.7 | 67.4* | 73.3* | 8.2
O=c1[nH]nnc2cc(Cl)ccc12 | · | · | 0.5 | 5.9 | · | · | · | · | · | · | ·
O=C(Nc1cccc(O)c1)c1cc(-c2ccco2)on1 | 92.1* | -1.5 | -2.6 | 6.0 | 17.1* | 84.4* | 90.1* | 90.7* | 98.5* | 90.1* | 89.5*
CC1(C(=O)NS(=O)(=O)c2cccc(F)c2)CCN1C(=O)c1cccc(F)c1 (stereo not drawn) | · | · | 2.5 | 8.4 | · | · | · | · | · | · | ·
